Screening results deposited in PubChem by several laboratories.
eIF4E-4G inh = inhibitors of eIF4E and eIF4G interaction in translation initiation. actives 0.37% (n = 220,000). TR-FRET eIF4E-eIF4GI(517-606) binding, 2 h. P63073+Q04637. inhibition, % at 21.7 µM;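 active = inhibition above about 30%, limit read from the data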;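 note: 0% = full FRET control wells and 100% = background wells lacking eIF4GI fragment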
SUMO HTRF inh = blocks human SUMOylation mediated by UBC9; P63279; actives 0.36% (n = 290,000); HTRF SUMOylation assay, SAE1/SAE2 + UBC9, in vitro; inhibition, % at 35 µM; in the data active = inhibition above about 50%, passing the limit was not always enough; inconclusive = no clear call, values can overlap the other calls
Target sequence (P63279 whole entry, looked up): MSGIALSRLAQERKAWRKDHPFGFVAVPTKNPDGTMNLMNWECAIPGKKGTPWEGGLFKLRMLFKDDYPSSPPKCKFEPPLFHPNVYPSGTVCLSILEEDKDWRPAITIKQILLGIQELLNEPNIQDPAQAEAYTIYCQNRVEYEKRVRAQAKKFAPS
HCV core dimer = blocks dimerization of HCV core protein. inhibition, % at 5 µM. actives 0.33% (n = 300,000). TR-FRET GST/Flag-core106 dimerization, 1536-well;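 active = inhibition above the mean of all tested compounds plus 3 SD, set per screening campaign, cut at about 45% in these data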
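Assay system – GST-tagged and Flag-tagged HCV core protein residues 1-106 · Quantity – core106 proteins, GST 13.5 nM and Flag 17 nM · Benchmarks – unlabelled core106 and no-GST-core106 wells · Read-out basis – percent inhibition of core106 dimerization signal · Detection – time-resolved FRET, ex 340 nm, em 617 and 671 nm · Schedule – 4 h at 22.5 °C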
PABP FP inh = PABP-poly(A) binding inhibition; calls only at 35 µM; AID 2014; actives 1% (n = 290,000); PABP-poly(A) RNA binding, fluorescence polarization;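 note: calls also rest on retests at 20 µM and on dose response follow-up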
MLLE-PAM2 inh = inhibitors of microRNA-mediated deadenylation, human PABP1 MLLE binding. GST-MLLE / FITC-PAM2 fluorescence polarization. inhibition, % at 20 µM. actives 0.36% (n = 360,000); in the data active = inhibition above about 35%, passing the limit was not always enough;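 note: plate controls were DMSO wells with GST-MLLE for no effect and wells lacking GST-MLLE protein for full effect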
eIF4H FP inh = inhibitors of RNA binding by human eIF4H | eIF4H fluorescence polarization binding assay | inhibition, % at 35 µM | actives 0.94% (n = 290,000) | AID 2012;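 note: calls also rest on retests at 20 µM and on dose response follow-up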
Numbers without * were called inactive; i = inactive; u = inconclusive; x = not tested or not shown; + = active, no number. Hits are enriched below; roughly 1.8% of the tested compounds scored in any of these assays. Unless noted, the rule behind the calls is not given here.

SMILES | eIF4E-4G inh | SUMO HTRF inh | HCV core dimer | PABP FP inh | MLLE-PAM2 inh | eIF4H FP inh
Cc1ccc(NC(=O)CC2SC3=NCCN3C2=O)cc1 (stereo not drawn) | 8 | -7 | 0 | i | 44* | -2
CN1CCc2nc(NC(=O)c3cccc(OC(F)F)c3)sc2C1 | 1 | 27 | 0 | + | -64 | 74*
C=CCN1C(=O)CSC1=Nc1cccc(O)c1 | 30* | -8 | -7 | i | 4 | -3
Cc1ccc(CC(=O)NNC(=O)c2ccncc2)cc1C | x | x | 3 | x | 57* | x
Cc1cc(C(=O)N/N=C/c2cc(Br)cc(Br)c2OC(=O)c2ccccc2)n[nH]1 | 18 | -44 | 11 | i | x | 24
COc1ccc(N2Cc3cccc(C(=O)N4CCN(C(=O)c5ccco5)CC4)c3C2=O)cc1 | 14 | 6 | 85* | + | -10 | 93*
O=C(NCCCN1CCCC1=O)c1c(O)nc2ccccn2c1=O | x | 6 | 0 | i | -7 | -6
O=C(NC(=S)Nc1cccc2cccnc12)c1ccccc1 | 0 | -13 | 3 | i | 39* | 4
Cn1c(N)c(C(=O)COC(=O)c2ccc(S(=O)(=O)N3CCCCC3)cc2)c(=O)n(C)c1=O | -2 | -1 | -3 | i | x | 2
CCC(=O)NC(=S)Nc1ccc(NC(=O)c2ccc(OC)cc2)cc1 | 3 | -2 | 0 | i | 4 | 5
C/C=C/c1ccc(OCCCCNCc2ccco2)c(OC)c1 | 0 | 16 | 0 | + | 1 | 8.0*
CC1C/C(=C/c2ccco2)C(=O)/C(=C/c2ccco2)C1 (stereo not drawn) | 15 | 43 | 25 | i | x | 81
COc1ccccc1-n1c(SCC(=O)N(C)C)nnc1-c1ccco1 | x | x | x | x | 0 | x
O=C(COC(=O)Cc1ccc(F)cc1)NCc1ccco1 | 8 | -27 | 6 | + | -12 | 93*
CCOC(=O)c1c(NC(=O)CSc2nnnn2-c2ccccc2)sc2c1CCC(C)C2 (stereo not drawn) | 6 | 11 | 3 | i | -6 | -12
Cc1c(-n2c(O)c(C3=c4ccccc4=NC3=O)sc2=O)c(=O)n(-c2ccccc2)n1C | -3 | 14 | -1 | i | 47* | -8
COc1cccc(/C=N/NC(=O)c2oc3nc(-c4ccccc4)cc(-c4ccco4)c3c2N)c1 | -4 | 40 | 13 | u | -61 | u
CCn1c(N)c(C(=O)NCCCOC)sc1=S | -4 | 22 | -5 | i | 21 | 1
Cn1cncc1C(=O)c1ccccc1 | 2 | 20 | 4 | i | 9 | 1
Nc1cnc(Br)cc1Br | -5 | 3 | 5 | i | 13 | -2
CCc1cc(C(=O)c2ccccc2OC)c(N)s1 | 1 | 9 | -3 | i | 37* | -5
CCC(=O)N1CCN(c2ccc(NC(=S)NC(=O)c3cccc([N+](=O)[O-])c3)cc2)CC1 | 0 | -4 | 2 | i | 43* | -4
O=S(=O)(NC(=S)c1ccccc1)c1ccccc1 | x | x | -5 | x | 46* | x
CCCn1c(N)c(N(CCOC)C(=O)c2cc(-c3ccco3)nc3ccccc23)c(=O)[nH]c1=O | x | 5 | 26 | i | 18 | 59*
O=S(=O)(NC(=S)NC1CCCCC1)c1cccs1 | -3 | -4 | -5 | i | 52* | 2
SMILES | eIF4E-4G inh | SUMO HTRF inh | HCV core dimer | PABP FP inh | MLLE-PAM2 inh | eIF4H FP inh
Cc1nc(NC(=O)/C=C/c2ccco2)sc1C | 2 | 14 | -3 | i | -9 | 84
N=c1c(C(=O)NC2CCCCC2)cc2c(=O)n3ccccc3nc2n1Cc1ccco1 | x | 38 | 13 | i | -10 | 48
O=C1CSC(=S)N1/N=C/C=C/c1ccccc1 | 2 | -32 | 53* | i | 19 | 20
COCC(=O)N1CCC(Oc2ccc(C(=O)NC(C)c3nccs3)cc2)CC1 (stereo not drawn) | x | 3 | 5 | i | 8 | 0
O=C(CSc1ccccn1)N/N=C/c1cc([N+](=O)[O-])ccc1O | -13 | 1 | -9 | i | -3 | 12
CCOc1ccc(NC(=S)NC(=O)c2c(Br)cnn2C)c([N+](=O)[O-])c1 | 5 | -21 | -4 | i | 19 | 5
Cc1ccc2c(c1)S/C(=C\c1cccc[n+]1C)N2CCO | x | -12 | 6 | + | -144 | -6
CNc1ccc(Br)cc(C(=O)/C=C/c2ccc3c(c2)OCO3)c1=O | 0 | 23 | 56* | + | -23 | 92*
COc1cc(CNCCO)ccc1OCCc1ccccc1 | x | 10 | -14 | i | -7 | -8
CCCCn1c(=O)c(CCC(=O)OCC(=O)NC(=O)NCCOC)nc2ccccc21 | 8 | -8 | 2 | i | -2 | -4
CC(=O)c1c2c3c(cccc3n(C)c1=O)C(=O)c1ccccc1-2 | x | 26 | -4 | u | x | u
CCSc1nc2sc3c(c2c2nnc(SCC(=O)NCc4ccco4)n12)CCCC3 | x | x | 58* | x | x | x
CC(C)(C)c1c(Cl)c(O)c(-c2ccccc2)c(=O)n1-c1ccccc1 | 33* | 48 | x | i | -16 | -13
COC/C=C/C1=CC2=CC(=O)C(C)(OC(=O)C3CCCC3)C(=O)C2=CO1 (stereo not drawn) | 8 | 15 | 7 | + | -9 | 62*
COc1ccc(Cl)cc1NC(=O)CN(C)CC(=O)Nc1c(C)n(C)n(-c2ccccc2)c1=O | x | x | x | x | -4 | x
O=C(O)CSc1cc(C(=O)c2ccccc2O)cn2c(=O)c3c4c(sc3nc12)CCCC4 | 17 | 50* | x | i | -11 | 40
CC(NCC(=O)Nc1ccccc1C(=O)NC1CC1)c1ccco1 (stereo not drawn) | x | x | x | x | 10 | x
CCn1c(SCC(=O)Nc2sc3c(c2C(N)=O)CCC(C)C3)nnc1-c1ccco1 (stereo not drawn) | 2 | 8 | 56* | i | -3 | 51
COC(=O)C1=C(C)N=c2s/c(=C/c3ccoc3)c(=O)n2C1c1ccccc1 (stereo not drawn) | 9 | 20 | 1 | + | -115 | 83*
N#Cc1c(N(CCO)CCO)nc(N)c2c(N)nc3c(c12)CC(=O)N3CC1CCCO1 (stereo not drawn) | -5 | 101* | -1 | i | 15 | 24
NCCCC[C@@H](C(=O)N1CCNCC1)n1cc(CN)nn1 | x | x | -8 | x | -6 | x
CCCn1cnc2c(c1=O)c1nc3ccccc3nc1n2CCC1=CCCCC1 | -2 | 22 | x | i | x | -5
O=C(NC(=S)N1CCCc2ccccc21)c1ccco1 | 0 | 2 | 1 | i | 33 | -3
CC(C)(C)OC(=O)N1CCN(C(=O)c2[nH]cnc2C(=O)Nc2cccc(Cl)c2)CC1 | x | x | x | x | 5 | x
O=c1c2ccccc2[nH]c2ccc(O)cc12 | x | 18 | -10 | + | 26 | 92*
